Reference: ChEMBL document CHEMBL1275335, “Design and synthesis of 2-arylbenzimidazoles and evaluation of their inhibitory effect against Chlamydia pneumoniae” (J Med Chem, 2010)
Values after ≈ are worked out from the molar mass of the structure shown. Active and inactive are the calls of the source. The rule behind the calls is not given here.

Legend:
Chlamydia pneumoniae [1] = assay: Antibacterial activity against Chlamydia pneumoniae CWL029 infected in human HL cells assessed as inhibition of bacterial growth at 10 uM after 72 hrs by TR-FIA method; type: functional
Method in brief: (§1)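 HL cells were seeded at 6×10^4/well in RPMI 1640 with 7.5% FBS, 2 mM glutamine and gentamicin, then infected 24 h later with CWL-029 at MOI 0.2 plus 0.5 μg/mL cycloheximide and centrifuged 1 h. Compounds were added in six replicates for 72 h at 37 C. After methanol fixation, wells were labelled with europium-conjugated chlamydial antibody (100 ng/mL, 30 min, 37 C) and read by time-resolved fluorescence; rifampicin 0.012 μM served as control.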

[2] = Cytotoxicity against human HL cells assessed as cell viability at 10 uM after 72 hrs by celltiter-glo analysis; type: cell-based; conditions: read-out: Activity
Method in brief: (§2)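 After 72 h, viability was measured as intracellular ATP by CellTiter-Glo luminescence after partial medium replacement. Results are expressed as a percentage of cells given DMSO-adjusted medium.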

Escherichia coli = assay: Antibacterial activity against Escherichia coli ATCC 25922 assessed as inhibition of bacterial growth at 50 uM after 18 hrs by photometric method; type: functional, organism-based
Method in brief: (§3)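 Bacteria were dispensed with 0.01% resazurin and compound, reaching a final 50 μM; ampicillin 25 μM was the control. After 18 h at 37 C, resazurin was read photometrically at 600 nm.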

Staphylococcus aureus = assay: Antibacterial activity against Staphylococcus aureus ATCC 25923 assessed as inhibition of bacterial growth at 50 uM after 18 hrs by photometric method; type: functional; method in brief: as §3
Chlamydia pneumoniae [3] = assay: Antibacterial activity against Chlamydia pneumoniae CWL029 infected in human HL cells after 72 hrs by TR-FIA method; type: functional, cell-based; conditions: in the assay text read “immunofluorescence method” for “TR-FIA method”; method in brief: as §1
Chlamydia pneumoniae [4] = assay: Chlamydiostatic activity against Chlamydia pneumoniae CV6 infected in human Hep2 cells after 72 hrs by fluorescence assay; type: functional, HEp-2; conditions: CV6, 72 h
Method in brief: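 Confluent HEp-2 monolayers on coverslips were centrifuged with C. pneumoniae CV-6 (10^3 IFU/mL; 1700g, 45 min, 35 C). Medium was replaced with MEM containing cycloheximide 1 μg/mL and serial 2-fold compound dilutions. After 72 h at 35 C, 5% CO2, inclusions were stained with fluorescein-conjugated anti-Chlamydia LPS mAb. MIC is the lowest concentration with no IFU; titrations were run in duplicate.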

Chlamydia pneumoniae [5] = assay: Antibacterial activity against Chlamydia pneumoniae CV6 infected in human Hep2 cells assessed as minimal chlamydiocidal activity after 72 hrs by fluorescence assay; type: functional, HEp-2; conditions: CV6, 72 h
Method in brief: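 CV-6 was grown in HEp-2 cells under 2-fold compound dilutions (MEM, cycloheximide 1 μg/mL, 72 h, 35 C). Drug medium was then removed, wells washed with PBS pH 7.4 and fed drug-free medium. Monolayers were disrupted, passed onto fresh monolayers, incubated and stained with fluorescein anti-LPS mAb. MCC is the lowest concentration giving no IFU in the antibiotic-free passage; run in duplicate.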

HL = assay: Cytotoxicity against human HL cells at 2.5 uM after 72 hrs by celltiter-glo analysis; type: cell-based; method in brief: as §2

Structure (SMILES)	inhibition at 10 µM (Chlamydia pneumoniae [1])	viability at 72 h, 10 µM [2]	growth inhibition (GI) (Escherichia coli)	growth inhibition (GI) (Staphylococcus aureus)	IC50 (Chlamydia pneumoniae [3])	MIC (Chlamydia pneumoniae [4])	MCC (Chlamydia pneumoniae [5])	inhibition of growth at 50 µM (Staphylococcus aureus; ATCC 25923, 18 h, read-out: GI)	Activity (HL)
CC(=O)Nc1cccc(-c2nc3ccccc3[nH]2)c1	0%	100%	inactive	inactive	–	–	–	–	–
O=C(Nc1ccc(-c2nc3ccccc3[nH]2)cc1)c1cccs1	0%	96%	inactive	inactive	–	–	–	–	–
O=C(Nc1cccc(-c2nc3ccccc3[nH]2)c1)c1cccc(Cl)c1	94%	106%	inactive	inactive	–	–	–	–	–
O=C(Nc1cccc(-c2nc3ccccc3[nH]2)c1)c1cccc(C(F)(F)F)c1	99%	69%	inactive	–	3000 nM	3.2 µM (≈ 1.22 µg/mL)	50.4 µM	85%	Non-toxic
COc1ccc(-c2nc3ccccc3[nH]2)cc1NC(=O)c1cccs1	52%	101%	inactive	inactive	–	–	–	–	–
O=C(Nc1cccc(-c2nc3ccccc3[nH]2)c1)c1ccccc1C(F)(F)F	96%	80%	inactive	inactive	–	–	–	–	–
Cc1cccc(C(=O)Nc2cccc(-c3nc4ccccc4[nH]3)c2)c1	98%	99%	inactive	inactive	2000 nM	3.2 µM (≈ 1.05 µg/mL)	3.2 µM	–	Non-toxic
O=S(=O)(Nc1cccc(-c2nc3ccccc3[nH]2)c1)c1ccccc1	0%	77%	inactive	inactive	–	–	–	–	–
O=C(Nc1cccc(-c2nc3ccccc3[nH]2)c1)c1cscn1	39%	98%	inactive	inactive	–	–	–	–	–
O=C(Nc1cccc(-c2nc3ccccc3[nH]2)c1)C1CCCCC1	100%	94%	inactive	inactive	–	24.5 µM (≈ 7.83 µg/mL)	24.5 µM	–	Non-toxic
CC(C)(C)C(=O)Nc1cccc(-c2nc3ccccc3[nH]2)c1	0%	98%	inactive	inactive	–	–	–	–	–
Cc1c(NC(=O)c2cccs2)cccc1-c1nc2ccccc2[nH]1	59%	87%	inactive	inactive	–	–	–	–	–
Cc1cccc2[nH]c(-c3cccc(NC(=O)c4cccs4)c3)nc12	89%	102%	inactive	inactive	–	–	–	–	–
O=C(Nc1cccc(-c2nc3ccccc3[nH]2)c1)c1cccc(F)c1	58%	101%	inactive	inactive	–	–	–	–	–
O=C(Nc1cccc(-c2nc3ccccc3o2)c1)c1cccs1	61%	94%	–	–	–	–	–	–	–
COc1ccc2[nH]c(-c3cccc(NC(=O)c4cccs4)c3)nc2c1	74%	98%	inactive	inactive	–	–	–	–	–
COC(=O)c1cccc(C(=O)Nc2cccc(-c3nc4ccccc4[nH]3)c2)c1	99%	99%	inactive	inactive	–	–	–	–	–
